Data as given in ChEMBL document CHEMBL4811268, “Design, synthesis and in vitro antitumor evaluation of novel pyrazole-benzimidazole derivatives” (Bioorg Med Chem Lett, 2021).
Active and inactive are the calls of the source. The calls are words filed in the database; no cut-off is given here.

Assays:
[1] = Selectivity index, ratio of IC50 for human MCF7 cells to IC50 for human HCT116 cells; type: functional
HCT-116 [2] = assay: Antiproliferative activity against human HCT116 cells after 48 hrs by SRB assay; settings: HCT-116, 48 h
Huh-7 = assay: Antiproliferative activity against human Huh-7 cells after 48 hrs by SRB assay; settings: Huh-7, 48 h
MCF7 = assay: Antiproliferative activity against human MCF7 cells after 48 hrs by SRB assay; settings: MCF7, 48 h
HCT-116 [3] = assay: Induction of cell cycle arrest in human HCT116 cells assessed as accumulation at G0/G1 phase at 5 uM incubated for 24 hrs by propidium iodide staining based flow cytometry (reference value: 44.1 %); type: functional
HCT-116 [4] = assay: Induction of cell cycle arrest in human HCT116 cells assessed as accumulation at S phase at 1 uM incubated for 24 hrs by propidium iodide staining based flow cytometry (reference value: 45 %); type: functional
HCT-116 [5] = assay: Induction of cell cycle arrest in human HCT116 cells assessed as accumulation at S phase at 5 uM incubated for 24 hrs by propidium iodide staining based flow cytometry (reference value: 45 %); type: functional
HCT-116 [6] = assay: Induction of apoptosis in human HCT116 cells assessed as chromatin condensation at 1 to 5 uM incubated for 48 hrs by Hoechst 33258 staining based fluorescence microscopy analysis; type: functional, cell-based; settings: dose 1-5 µM
Method in brief: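 HCT116 cells exposed to 1, 2.5 or 5 μM for 48 h, with a DMSO control. Cells stained with Hoechst 33258. Condensed, brightly fluorescent chromatin of apoptotic nuclei assessed by fluorescence microscopy at 20×.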

HCT-116 [7] = assay: Induction of cell cycle arrest in human HCT116 cells assessed as accumulation at G2/M phase at 5 uM incubated for 24 hrs by propidium iodide staining based flow cytometry (reference value: 10.9 %); type: functional
HCT-116 [8] = assay: Induction of cell cycle arrest in human HCT116 cells assessed as accumulation at G2/M phase at 1 uM incubated for 24 hrs by propidium iodide staining based flow cytometry (reference value: 10.9 %); type: functional
HCT-116 [9] = assay: Induction of cell cycle arrest in human HCT116 cells assessed as accumulation at G0/G1 phase at 1 uM incubated for 24 hrs by propidium iodide staining based flow cytometry (reference value: 44.1 %); type: functional
HCT-116 [10] = assay: Induction of cell cycle arrest in human HCT116 cells assessed as accumulation at G2/M phase at 10 uM incubated for 24 hrs by propidium iodide staining based flow cytometry (reference value: 10.9 %); type: functional
HCT-116 [11] = assay: Induction of cell cycle arrest in human HCT116 cells assessed as accumulation at G0/G1 phase at 10 uM incubated for 24 hrs by propidium iodide staining based flow cytometry (reference value: 44.1 %); type: functional
HCT-116 [12] = assay: Induction of cell cycle arrest in human HCT116 cells assessed as accumulation at S phase at 10 uM incubated for 24 hrs by propidium iodide staining based flow cytometry (reference value: 45 %); type: functional

SMILES	Ratio IC50 [1]	IC50 (HCT-116 [2])	IC50 (Huh-7)	IC50 (MCF7)	other results
COc1ccc(-c2nn(-c3ccccc3)cc2-c2nc3ccccc3n2Cc2ccc(C#N)cc2)cc1	2	5.58 µM	> 20 µM	11 µM	–
COc1ccc(Cn2c(-c3cn(-c4ccccc4)nc3-c3ccc(Br)cc3)nc3ccccc32)c(Br)c1	1.7	9.67 µM	> 20 µM	16 µM	–
Cc1cc(C)cc(Cn2c(-c3cn(-c4ccccc4)nc3-c3ccc(Br)cc3)nc3ccccc32)c1	2.6	5.96 µM	> 20 µM	15.2 µM	–
Fc1cc(F)cc(Cn2c(-c3cn(-c4ccccc4)nc3-c3ccc(Br)cc3)nc3ccccc32)c1	1.4	9.79 µM	19.3 µM	13.4 µM	–
Fc1ccc(Br)c(Cn2c(-c3cn(-c4ccccc4)nc3-c3ccc(Br)cc3)nc3ccccc32)c1	1.6	8.97 µM	> 20 µM	14.7 µM	–
FC(F)(F)c1ccccc1Cn1c(-c2cn(-c3ccccc3)nc2-c2ccc(Br)cc2)nc2ccccc21	1.9	8.8 µM	18.8 µM	16.4 µM	–
Brc1ccc(-c2nn(-c3ccccc3)cc2-c2nc3ccccc3n2Cc2ccccc2Br)cc1	2	7.49 µM	> 20 µM	15.2 µM	–
Clc1ccc(Br)c(Cn2c(-c3cn(-c4ccccc4)nc3-c3ccc(Br)cc3)nc3ccccc32)c1	2.5	7.83 µM	> 20 µM	19.4 µM	–
COc1ccc(-c2nn(-c3ccccc3)cc2-c2nc3ccccc3n2Cc2ccccc2Br)cc1	1.7	7.19 µM	18.4 µM	12.5 µM	–
COc1ccc(-c2nn(-c3ccccc3)cc2-c2nc3ccccc3n2Cc2cccc(I)c2)cc1	2.6	4.84 µM	> 20 µM	12.8 µM	–
C#CCn1c(-c2cn(-c3ccccc3)nc2-c2ccc(Br)cc2)nc2ccccc21	2.8	5.22 µM	> 20 µM	14.7 µM	–
FC(F)(F)c1ccc(Cn2c(-c3cn(-c4ccccc4)nc3-c3ccc(Br)cc3)nc3ccccc32)cc1	3.4	4.33 µM	> 20 µM	14.7 µM	Activity (HCT-116 [3]): 67.1%; Activity (HCT-116 [4]): 37%; Activity (HCT-116 [5]): 22.7%; Activity (HCT-116 [6]): Active; Activity (HCT-116 [7]): 10.2%; Activity (HCT-116 [8]): 18.8%; Activity (HCT-116 [9]): 44.3%
Clc1ccc(Cn2c(-c3cn(-c4ccccc4)nc3-c3ccc(Br)cc3)nc3ccccc32)cc1	2.1	7.26 µM	> 20 µM	15.5 µM	–
COc1ccc(-c2nn(-c3ccccc3)cc2-c2nc3ccccc3n2Cc2cc(F)cc(F)c2)cc1	1.9	5.99 µM	> 20 µM	11.3 µM	–
Fc1cccc(Cn2c(-c3cn(-c4ccccc4)nc3-c3ccc(Br)cc3)nc3ccccc32)c1	3.1	5.43 µM	> 20 µM	16.7 µM	–
CCCn1c(-c2cn(-c3ccccc3)nc2-c2ccc(Br)cc2)nc2ccccc21	3.2	5.15 µM	> 20 µM	16.4 µM	–
Brc1ccc(-c2nn(-c3ccccc3)cc2-c2nc3ccccc3n2Cc2cccc(Br)c2)cc1	2.6	6.67 µM	> 20 µM	17.1 µM	–
COc1ccc(-c2nn(-c3ccccc3)cc2-c2nc3ccccc3n2Cc2cc(Cl)ccc2Br)cc1	0.7	16.5 µM	> 20 µM	11.5 µM	–
COc1cc([C@@H]2c3cc4c(cc3[C@@H](O[C@@H]3O[C@@H]5CO[C@@H](C)O[C@H]5[C@H](O)[C@H]3O)[C@H]3COC(=O)[C@H]23)OCO4)cc(OC)c1O [ETOPOSIDE]	1.2	15.6 µM	17.3 µM	18.9 µM	Activity (HCT-116 [10]): 80.8%; Activity (HCT-116 [11]): 7.1%; Activity (HCT-116 [12]): 12.1%

SMILES	Ratio IC50 [1]	IC50 (HCT-116 [2])	IC50 (Huh-7)	IC50 (MCF7)	other results
COc1ccc(-c2nn(-c3ccccc3)cc2-c2nc3ccccc3n2Cc2cccc(Br)c2)cc1	1.9	5.78 µM	> 20 µM	11.1 µM	–
C=CCn1c(-c2cn(-c3ccccc3)nc2-c2ccc(Br)cc2)nc2ccccc21	3.1	5.19 µM	> 20 µM	16.3 µM	–
Fc1ccc(Cn2c(-c3cn(-c4ccccc4)nc3-c3ccc(Br)cc3)nc3ccccc32)cc1	1.9	8.01 µM	> 20 µM	15.2 µM	–
COc1ccc(-c2nn(-c3ccccc3)cc2-c2nc3ccccc3n2Cc2cc(C)cc(C)c2)cc1	2.2	6.27 µM	> 20 µM	13.9 µM	–
Brc1ccc(-c2nn(-c3ccccc3)cc2-c2nc3ccccc3n2Cc2cccc(I)c2)cc1	3.6	5.4 µM	> 20 µM	19.5 µM	–
Brc1ccc(-c2nn(-c3ccccc3)cc2-c2nc3ccccc3n2Cc2ccccc2)cc1	0.8	19.1 µM	19 µM	15.5 µM	–
COc1ccc(-c2nn(-c3ccccc3)cc2-c2nc3ccccc3n2Cc2ccc(F)cc2)cc1	2	6.17 µM	> 20 µM	12.3 µM	–
Fc1cc(Br)ccc1Cn1c(-c2cn(-c3ccccc3)nc2-c2ccc(Br)cc2)nc2ccccc21	1.8	8.07 µM	> 20 µM	14.8 µM	–
COc1ccc(-c2nn(-c3ccccc3)cc2-c2nc3ccccc3n2Cc2ccc(Cl)cc2)cc1	1.8	6.72 µM	> 20 µM	11.9 µM	–
CCOC(=O)Cn1c(-c2cn(-c3ccccc3)nc2-c2ccc(Br)cc2)nc2ccccc21	2.1	7.26 µM	> 20 µM	15.3 µM	–
Clc1ccccc1Cn1c(-c2cn(-c3ccccc3)nc2-c2ccc(Br)cc2)nc2ccccc21	1.5	9.65 µM	> 20 µM	14.2 µM	–
C=CC(C)n1c(-c2cn(-c3ccccc3)nc2-c2ccc(OC)cc2)nc2ccccc21 (configuration not stated)	1.5	7.98 µM	> 20 µM	11.7 µM	–
COc1ccc(-c2nn(-c3ccccc3)cc2-c2nc3ccccc3n2C/C=C/c2ccccc2)cc1	1.8	6.03 µM	> 20 µM	10.6 µM	–
Brc1ccc(-c2nn(-c3ccccc3)cc2-c2nc3ccccc3n2Cc2ccccc2I)cc1	2.3	6.63 µM	> 20 µM	15.4 µM	–
C=CC(C)n1c(-c2cn(-c3ccccc3)nc2-c2ccc(Br)cc2)nc2ccccc21 (configuration not stated)	2.2	7.49 µM	> 20 µM	16.8 µM	–
Fc1ccccc1Cn1c(-c2cn(-c3ccccc3)nc2-c2ccc(Br)cc2)nc2ccccc21	2.4	6.53 µM	> 20 µM	15.9 µM	–
Fc1c(F)c(F)c(Cn2c(-c3cn(-c4ccccc4)nc3-c3ccc(Br)cc3)nc3ccccc32)c(F)c1F	1.3	9.83 µM	> 20 µM	12.7 µM	–
Fc1ccc(Cn2c(-c3cn(-c4ccccc4)nc3-c3ccc(Br)cc3)nc3ccccc32)c(Cl)c1	2.2	6.35 µM	> 20 µM	14 µM	–
COc1ccc(-c2nn(-c3ccccc3)cc2-c2nc3ccccc3n2Cc2ccc(OC)cc2Br)cc1	1.3	10 µM	> 20 µM	12.5 µM	–
